Legend:
Type in all cases: functional
OVCAR-4 = test: Growth inhibition of human OVCAR-4 cells assessed as cell growth at 0.01 uM incubated for 48 hrs by sulforhodamine B assay relative to control; details: read-out: Activity
A498 = test: Growth inhibition of human A498 cells assessed as cell growth at 0.01 uM incubated for 48 hrs by sulforhodamine B assay relative to control; details: read-out: Activity
Procedure, shortened: (§1)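 NCI Developmental Therapeutics Program NCI60 panel. Compounds that were active in the 10 µM one-dose screen went on to dose–response testing. Growth at each concentration is expressed relative to untreated control (100%). GI50 (concentration giving 50% of maximal inhibition of proliferation) and TGI (concentration giving total growth inhibition) were derived from the curves.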

COLO 205 [1] = test: Growth inhibition of human COLO 205 cells assessed as cell growth at 0.1 uM incubated for 48 hrs by sulforhodamine B assay relative to control; details: read-out: Activity; procedure, shortened: as §1
HT-29 [2] = test: Growth inhibition of human HT-29 cells incubated for 48 hrs by sulforhodamine B assay
Procedure, shortened: (§2)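 NCI60 panel at the NCI Developmental Therapeutics Program. Only compounds active in the 10 µM screen went to dose-response testing. GI50, the concentration giving 50% of maximal inhibition of proliferation, and TGI, the concentration giving total growth inhibition, were derived from the dose-response curves.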

HCC 2998 = test: Growth inhibition of human HCC 2998 cells incubated for 48 hrs by sulforhodamine B assay; details: for CC50: read-out: LC50 (the source's name)
NCI/ADR-RES = test: Growth inhibition of human NCI/ADR-RES cells assessed as cell growth at 1 uM incubated for 48 hrs by sulforhodamine B assay relative to control; details: read-out: Activity
SF-268 [3] = test: Growth inhibition of human SF-268 cells assessed as cell growth at 0.01 uM incubated for 48 hrs by sulforhodamine B assay relative to control; details: read-out: Activity
SN12C = test: Growth inhibition of human SN12C cells assessed as cell growth at 1 uM incubated for 48 hrs by sulforhodamine B assay relative to control; details: read-out: Activity
NCI-H226 = test: Growth inhibition of human NCI-H226 cells assessed as cell growth at 0.1 uM incubated for 48 hrs by sulforhodamine B assay relative to control; details: read-out: Activity
NCI-H460 [4] = test: Growth inhibition of human NCI-H460 cells incubated for 48 hrs by sulforhodamine B assay; procedure, shortened: as §2
HT-29 [5] = test: Growth inhibition of human HT-29 cells assessed as cell growth at 1 uM incubated for 48 hrs by sulforhodamine B assay relative to control; details: read-out: Activity
HOP-92 = test: Growth inhibition of human HOP-92 cells assessed as cell growth at 1 uM incubated for 48 hrs by sulforhodamine B assay relative to control; details: read-out: Activity
SF-268 [6] = test: Growth inhibition of human SF-268 cells incubated for 48 hrs by sulforhodamine B assay
Procedure, shortened: (§3)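 NCI DTP 60-line human tumour panel. Dose-response curves were run only for ligands active in the initial 10 µM screen. GI50 (concentration giving 50% of maximal inhibition of proliferation) and TGI (concentration giving total growth inhibition) were derived from these curves.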

M14 = test: Growth inhibition of human M14 cells assessed as cell growth at 100 uM incubated for 48 hrs by sulforhodamine B assay relative to control; details: read-out: Activity
COLO 205 [7] = test: Growth inhibition of human COLO 205 cells assessed as cell growth at 0.01 uM incubated for 48 hrs by sulforhodamine B assay relative to control; details: read-out: Activity; procedure, shortened: as §1
U-251 [8] = test: Growth inhibition of human U-251 cells assessed as cell growth at 100 uM incubated for 48 hrs by sulforhodamine B assay relative to control; details: read-out: Activity
OVCAR-8 = test: Growth inhibition of human OVCAR-8 cells assessed as cell growth at 0.1 uM incubated for 48 hrs by sulforhodamine B assay relative to control; details: read-out: Activity
LOX IMVI = test: Growth inhibition of human LOX IMVI cells assessed as cell growth at 100 uM incubated for 48 hrs by sulforhodamine B assay relative to control; details: read-out: Activity
KM12 = test: Growth inhibition of human KM12 cells assessed as cell growth at 1 uM incubated for 48 hrs by sulforhodamine B assay relative to control; details: read-out: Activity
A549 = test: Growth inhibition of human A549/ATCC cells assessed as cell growth at 0.1 uM incubated for 48 hrs by sulforhodamine B assay relative to control; details: read-out: Activity; procedure, shortened: as §1
SR = test: Growth inhibition of human SR cells incubated for 48 hrs by sulforhodamine B assay; procedure, shortened: as §3
OVCAR-3 = test: Growth inhibition of human OVCAR-3 cells incubated for 48 hrs by sulforhodamine B assay; details: for CC50: read-out: LC50 (the source's name); procedure, shortened: as §3
U-251 [9] = test: Growth inhibition of human U-251 cells incubated for 48 hrs by sulforhodamine B assay; procedure, shortened: as §3
SK-MEL-28 = test: Growth inhibition of human SK-MEL-28 cells assessed as cell growth at 0.1 uM incubated for 48 hrs by sulforhodamine B assay relative to control; details: read-out: Activity
HCT-116 = test: Growth inhibition of human HCT-116 cells assessed as cell growth at 100 uM incubated for 48 hrs by sulforhodamine B assay relative to control; details: read-out: Activity
MDA-MB-435 = test: Growth inhibition of human MDA-MB-435 cells assessed as cell growth at 100 uM incubated for 48 hrs by sulforhodamine B assay relative to control; details: read-out: Activity
TK-10 = test: Growth inhibition of human TK-10 cells assessed as cell growth at 100 uM incubated for 48 hrs by sulforhodamine B assay relative to control; details: read-out: Activity
RPMI-8226 = test: Growth inhibition of human RPMI-8226 cells incubated for 48 hrs by sulforhodamine B assay; procedure, shortened: as §3
OVCAR-5 [10] = test: Growth inhibition of human OVCAR-5 cells assessed as cell growth at 1 uM incubated for 48 hrs by sulforhodamine B assay relative to control; details: read-out: Activity
SF-295 = test: Growth inhibition of human SF-295 cells assessed as cell growth at 0.1 uM incubated for 48 hrs by sulforhodamine B assay relative to control; details: read-out: Activity
U-251 [11] = test: Growth inhibition of human U-251 cells assessed as cell growth at 1 uM incubated for 48 hrs by sulforhodamine B assay relative to control; details: read-out: Activity
NCI-H460 [12] = test: Growth inhibition of human NCI-H460 cells assessed as cell growth at 0.01 uM incubated for 48 hrs by sulforhodamine B assay relative to control; details: read-out: Activity
BT-549 = test: Growth inhibition of human BT-549 cells assessed as cell growth at 1 uM incubated for 48 hrs by sulforhodamine B assay relative to control; details: read-out: Activity
NCI-H522 = test: Growth inhibition of human NCI-H522 cells assessed as cell growth at 100 uM incubated for 48 hrs by sulforhodamine B assay relative to control; details: read-out: Activity
OVCAR-5 [13] = test: Growth inhibition of human OVCAR-5 cells assessed as cell growth at 0.1 uM incubated for 48 hrs by sulforhodamine B assay relative to control; details: read-out: Activity

Compound Cc1cc(C)c(NC(=O)c2sc3nc4c(cc3c2N)CN(Cc2ccccc2)CC4)c(C)c1 has a growth at 0.01 µM (OVCAR-4) of 93%, a growth at 0.01 µM (A498) of 87% and a growth at 0.1 µM (COLO 205 [1]) of 104%. The GI50 (HT-29 [2]) was 2.88 µM, the LC50 (HT-29 [2]) was over 100 µM and the TGI (HT-29 [2]) was 13.2 µM. It also gave a GI50 (HCC 2998) of 5.33 µM, a TGI (HCC 2998) of 38.4 µM and a CC50 (HCC 2998) of over 100 µM. For the same compound, the growth at 1 µM (NCI/ADR-RES) was 69%, the growth at 0.01 µM (SF-268 [3]) was 98% and the growth at 1 µM (SN12C) was 92%. It also gave a growth at 0.1 µM (NCI-H226) of 93%, a GI50 (NCI-H460 [4]) of 3.29 µM and an LC50 (NCI-H460 [4]) of over 100 µM. It also gave a TGI (NCI-H460 [4]) of 16.3 µM, a growth at 1 µM (HT-29 [5]) of 90% and a growth at 1 µM (HOP-92) of 49%. For the same compound, the GI50 (SF-268 [6]) was 6.93 µM, the LC50 (concentration killing 50% of cells) (SF-268 [6]) was over 100 µM and the TGI (SF-268 [6]) was 64.8 µM. It also gave a growth at 100 µM (M14) of -18%, a growth at 0.01 µM (COLO 205 [7]) of 94% and a growth at 100 µM (U-251 [8]) of -43%. The growth at 0.1 µM (OVCAR-8) was 97%, the growth at 100 µM (LOX IMVI) was -83% and the growth at 1 µM (KM12) was 87%. For the same compound, the growth at 0.1 µM (A549) was 96%, the GI50 (SR) was 1.83 µM and the LC50 (SR) was over 100 µM. The TGI (SR) was 10.7 µM, the GI50 (OVCAR-3) was 2.32 µM and the TGI (OVCAR-3) was 12.6 µM. For the same compound, the CC50 (OVCAR-3) was over 100 µM, the GI50 (U-251 [9]) was 4.35 µM and the LC50 (concentration killing 50% of cells) (U-251 [9]) was over 100 µM. For the same compound, the TGI (U-251 [9]) was 24.2 µM, the growth at 0.1 µM (SK-MEL-28) was 97% and the growth at 100 µM (HCT-116) was -64%. For the same compound, the growth at 100 µM (MDA-MB-435) was -58%, the growth at 100 µM (TK-10) was 5% and the GI50 (RPMI-8226) was 3.18 µM. It also gave an LC50 (RPMI-8226) of over 100 µM, a TGI (RPMI-8226) of 35.1 µM and a growth at 1 µM (OVCAR-5 [10]) of 97%. For the same compound, the growth at 0.1 µM (SF-295) was 92%, the growth at 1 µM (U-251 [11]) was 92% and the growth at 0.01 µM (NCI-H460 [12]) was 99%. For the same compound, the growth at 1 µM (BT-549) was 81%, the growth at 100 µM (NCI-H522) was -29% and the growth at 0.1 µM (OVCAR-5 [13]) was 96%.

Nc1c(C(=O)Nc2ccccc2)sc2nc3c(cc12)CN(Cc1ccccc1)CC3 was tested, and the growth at 0.01 µM (OVCAR-4) was 101%, the growth at 0.01 µM (A498) was 91% and the growth at 0.1 µM (COLO 205 [1]) was 94%. For the same compound, the GI50 (HT-29 [2]) was 24.7 µM, the LC50 (HT-29 [2]) was over 100 µM and the TGI (HT-29 [2]) was over 100 µM. For the same compound, the GI50 (HCC 2998) was 76.1 µM, the TGI (HCC 2998) was over 100 µM and the CC50 (HCC 2998) was over 100 µM. The growth at 1 µM (NCI/ADR-RES) was 98%, the growth at 0.01 µM (SF-268 [3]) was 91% and the growth at 1 µM (SN12C) was 87%. The growth at 0.1 µM (NCI-H226) was 96%, the GI50 (NCI-H460 [4]) was 7.51 µM and the LC50 (NCI-H460 [4]) was over 100 µM. The TGI (NCI-H460 [4]) was over 100 µM, the growth at 1 µM (HT-29 [5]) was 101% and the growth at 1 µM (HOP-92) was 74%. For the same compound, the GI50 (SF-268 [6]) was 5.62 µM, the LC50 (concentration killing 50% of cells) (SF-268 [6]) was over 100 µM and the TGI (SF-268 [6]) was over 100 µM. For the same compound, the growth at 100 µM (M14) was 35%, the growth at 0.01 µM (COLO 205 [7]) was 100% and the growth at 100 µM (U-251 [8]) was 12%. For the same compound, the growth at 0.1 µM (OVCAR-8) was 101%, the growth at 100 µM (LOX IMVI) was 20% and the growth at 1 µM (KM12) was 88%. The growth at 0.1 µM (A549) was 99%, the GI50 (SR) was 13.1 µM and the LC50 (SR) was over 100 µM. The TGI (SR) was over 100 µM, the GI50 (OVCAR-3) was 11.4 µM and the TGI (OVCAR-3) was over 100 µM. The CC50 (OVCAR-3) was over 100 µM, the GI50 (U-251 [9]) was 13.9 µM and the LC50 (concentration killing 50% of cells) (U-251 [9]) was over 100 µM. It also gave a TGI (U-251 [9]) of over 100 µM, a growth at 0.1 µM (SK-MEL-28) of 93% and a growth at 100 µM (HCT-116) of 17%. It also gave a growth at 100 µM (MDA-MB-435) of -6%, a growth at 100 µM (TK-10) of -7% and a GI50 (RPMI-8226) of 55.8 µM. For the same compound, the LC50 (RPMI-8226) was over 100 µM, the TGI (RPMI-8226) was over 100 µM and the growth at 1 µM (OVCAR-5 [10]) was 93%. It also gave a growth at 0.1 µM (SF-295) of 90%, a growth at 1 µM (U-251 [11]) of 101% and a growth at 0.01 µM (NCI-H460 [12]) of 101%. It also gave a growth at 1 µM (BT-549) of 90%, a growth at 100 µM (NCI-H522) of 31% and a growth at 0.1 µM (OVCAR-5 [13]) of 92%.
